# Yeast lifespan up = yeast lifespan extension. S. cerevisiae growth with nicotinamide, OD615; deaD strain in restrictive glucose medium. inhibition of the nicotinamide effect, % at 10 µM. 0.68% of 130,000 active;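 active = inhibition above a set limit, placed 3 SD over the median of all compounds, cut at about 26% in these data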;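 note: 0% = nicotinamide-treated wells and 100% = cells grown without nicotinamide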
#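 Assay system: engineered S. cerevisiae DeaD replicative-lifespan strain, galactose-grown log-phase cells; Buffer or medium: CSMM-D glucose medium, restrictive; Probe or stimulus: nicotinamide 1.5 mM; Compound: single dose 10 µM compound, 0.25% DMSO; Schedule: 4 h preincubation then 48 h treatment at 30 °C; Technique: OD615 measurement.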
# Phagocyt inh = blocks phagocytosis by macrophages. J774A.1 macrophage IgG-bead phagocytosis, imaging. inhibition, % at 5 µM. 0.07% of 110,000 active;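 active = inhibition above the mean of the plate negative controls plus 5 SD, cut at about 13% in these data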;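 note: phagocytic index as fraction of beads internalized from green versus red external bead signal; plate controls were DMSO negative control for no effect and cytochalasin-D positive control for full effect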
# Yeast growth inh = chemicals that inhibit yeast BB579 growth in restrictive medium (lifespan-shortening candidates). inhibition, % at 10 µM. S. cerevisiae BB579 growth, OD615, 48 h. 0.51% of 140,000 active;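 active = inhibition above a set limit, 3 SD over the mean compound inhibition, cut at about 44% in these data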
#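 Test system: S. cerevisiae DeaD strain BB579 yeast; Medium: restrictive CSMM-D medium; Compound: one dose, 10 µM compound with 0.25% DMSO; Incubation: 4 h cell preincubation, 48 h compound exposure, 30 °C humidified; Signal: OD at 615 nm; Benchmarks: amphotericin B at 10 µg/mL as positive control.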
# RAM inhibit = inhibitors of the yeast RAM network | S. cerevisiae dse1pr::URA3 reporter, 5-FOA growth OD615, 2 d; analog-sensitive cbk1-as2 kinase mutant strain | 1.8% of 190,000 active | inhibition, % at 50 µM | AID 868;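 active = inhibition above a set limit, 3 SD over mean compound inhibition, cut at about 8.4% in these data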;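 note: 0% = DMSO-only wells with no growth and 100% = 10 µM 1-NA-PP1 full growth; inhibition rescues growth on 5-FOA so higher OD means more RAM inhibition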
# Active calls of the source: *; / = not tested or not shown; [ ] = another dose, or the depositor's remark. The list is not random: actives were taken first. Their share in the collection is about 2.7%.
SMILES,Yeast lifespan up,Phagocyt inh,Yeast growth inh,RAM inhibit
CSc1ccc(C(=O)/C=C/c2ccc(N)cc2)cc1,-5.4,-1.5,-52.9,1.0
O=C(Nc1ccc(Cl)cc1)/C(=C/c1cccc(O)c1)c1nc2ccccc2s1,-3.4,-1.8,-28.1,8.5*
Cc1cccc(Cn2cc(/C=C/[N+](=O)[O-])c3ccccc32)c1,25.3,1.7,-31.8,11.3*
CNS(=O)(=O)/C=C/c1ccccc1,/,/,/,2.0
COc1ccccc1CC(=O)Nc1ccc2nc(C)sc2c1,-6.0,-5.4,1.9,0.0
O=C(NCc1ccco1)C(=O)N1CCCC1,/,/,/,0.1
CC(/C=C/c1ccc(Cl)o1)=C\C(=O)O,/,0.2,/,/
O=C(Nc1cc(Sc2ccccn2)cc([N+](=O)[O-])c1)c1ccc(Cl)cc1,-9.9,/,-34.5,0.8
O=C(CNS(=O)(=O)c1ccccc1)NCC(=O)OCc1ccc(C(=O)c2ccccc2)cc1,-1.7,-4.5,-0.9,2.7
O=C1C=CCC(/C=C/c2ccccc2)O1 (configuration not stated),41.1*,/,-59.6,-0.1
COC(=O)C1=C(C)N(Cc2ccco2)C(=O)/C1=C\c1ccc([N+](=O)[O-])cc1,/,/,/,10.0*
O=c1c(-c2ccccc2)nc(-c2ccccc2)cn1O,-4.3,-4.7,48.8*,0.8
CC(=O)c1ccc(N=Cc2c(O)n(-c3cc(Cl)ccc3N3CCOCC3)c(=O)c3ccccc23)cc1,-2.6,3.6,-27.7,8.6*
Cc1nnc(SCC(=O)c2ccc(C(C)C)cc2)s1,/,/,/,-0.8
CCOC(=O)c1sc(NC(=O)c2cccc(S(=O)(=O)N(CC)CC)c2)cc1C,-8.9,1.4,-8.3,10.5*
CC(C)(C)C(=O)Nc1cc(S(=O)(=O)Nc2ccc(Cl)cc2)ccc1Cl,8.0,-6.5,-25.4,11.2*
O=C1c2ccccc2C(=O)N1CCCCSc1nnnn1-c1ccccc1,-8.6,-0.6,-42.1,9.3*
COc1ccc(S(=O)(=O)N2CCN(c3cccc(C)c3C)CC2)cc1,-8.9,-0.5,-37.4,8.4*
COc1ccc2nc(SCc3cccc(C)c3)nc(C)c2c1,-6.8,-6.2,-46.9,6.0
Cc1ccc2c(c1)C1C=CCC1C(C(=O)O)N2 (configuration not stated),8.1,-0.3,-26.4,8.7*
O=C1OC2(CCCCC2)OC(=O)C1=CNc1nc2ccccc2s1,69.5*,0.9,-42.4,0.9
CCOc1ccccc1NS(=O)(=O)c1ccc2c(c1)n(C)c(=O)c(=O)n2C,3.5,4.0,-13.2,-0.3
COc1ccc(-c2csc3[nH]c(=S)n(-c4ccccc4)c(=O)c23)cc1OC,-1.0,-8.0,-41.5,2.9
CC(C)C[C@H](NC(=O)c1nc[nH]c1C(=O)NC(c1ccccc1)c1ccccc1)C(=O)OCc1ccccc1,/,/,/,5.6
CC1CCN(CC(=O)Nc2cccc(C(=O)Nc3cccc(C(F)(F)F)c3)c2)CC1,0.4,/,2.5,0.1
SMILES,Yeast lifespan up,Phagocyt inh,Yeast growth inh,RAM inhibit
O=c1c2ccccc2nc(SCc2ccccc2)n1Cc1ccco1,0.1,1.3,-65.3,6.6
O=C(O)C1Cc2[nH]cnc2C(c2ccccc2O)N1 (configuration not stated),-4.2,4.5,-14.1,1.4
CCSc1nnc(-c2cccnc2)n1-c1ccc(Cl)c(C)c1,1.0,0.0,-8.3,1.5
CSc1ncccc1C(=O)OCc1cccc([N+](=O)[O-])c1,/,/,/,4.8
Cc1ccc(NC(=O)CN(c2ccc(Cl)cc2)S(=O)(=O)c2cc([N+](=O)[O-])ccc2Cl)c(C)c1,/,/,/,5.1
Fc1ccc2nc3[nH]c4ccccc4c3nc2c1,-29.4,/,63.2*,8.9*
Cc1ccc(C(=O)OCn2ncc(Cl)c(Cl)c2=O)cc1,-12.0,/,86.2*,-1.6
O=C(C1=C[C@@H](c2ccc(Br)cc2)C[C@@H](OCc2ccc(CO)cc2)O1)N1CCOCC1,/,/,/,9.2*
CCOc1ccc(N(C)S(=O)(=O)c2ccc3[nH]cc(C(=O)NCC4CCCO4)c(=O)c3c2)cc1 (configuration not stated),-5.8,2.0,-13.0,10.6*
COC(=O)c1ccc2c(=O)n(CCN3CCOCC3)c(SCC(=O)NCc3ccccc3)nc2c1,/,/,/,0.7
CCN(CC)c1nc(-c2ccccn2)nc(-c2ccccc2)c1C#N,/,/,/,-1.1
COc1ccc(/C=N/NC(=O)Cc2csc(Nc3cccc(C(F)(F)F)c3)n2)cc1C,-11.1,/,-28.3,0.1
O=C1CC(c2ccccc2)CC(O)=C1C=NCCN1CCNCC1 (configuration not stated),34.6*,-0.3,-18.4,-0.1
Cc1ccc(S(=O)(=O)NCC(=O)OCC(=O)NCc2ccc(F)cc2)cc1,/,/,/,0.2
COc1ccc(C(=O)N/C(=C\c2cn(C)c3ccccc23)C(=O)OCC(C)C)cc1,-2.4,-5.8,5.9,-0.1
COc1ccc(-c2cc(C(F)(F)F)nc(NCc3ccco3)n2)cc1OC,0.1,/,-57.7,2.6
COc1ccc(-n2nnnc2SCC(N)=O)cc1,-0.5,-2.1,-37.5,0.8
CCc1ccc(S(=O)(=O)NCCc2cn3ccsc3n2)s1,11.3,0.6,46.5*,0.2
Cc1cc(C)c2c(N=NN3CCOCC3)[nH]nc2n1,-4.1,-11.6,66.3*,-1.1
COc1cc(C(=O)Nc2ccc(C#N)cc2)c([N+](=O)[O-])cc1OC,/,/,/,2.2
O=C(CSc1nnnn1-c1cccc2ccccc12)NC(C(=O)O)(c1ccccc1)c1ccccc1,/,/,/,8.8*
CC(C)Cn1c(=O)c(C(=O)Nc2cnccn2)c(O)c2ccccc21,67.8*,-2.1,-23.4,0.5
CCN(CC)S(=O)(=O)c1cc(C(=O)Nc2nncs2)c(Cl)cc1Cl,-6.5,26.4*,-21.5,0.9
CCc1cccc(C)c1NC(=S)NCc1ccc2[nH]c(C)cc2c1,-1.6,/,53.7*,5.4
CC(=O)n1cc([C@H]2C=C(C(=O)NCc3ccccc3)O[C@@H](OCCCCO)C2)c2ccccc21,/,/,/,8.8*
SMILES,Yeast lifespan up,Phagocyt inh,Yeast growth inh,RAM inhibit
COCCCN1C(=O)C(O)=C(C(=O)c2ccco2)C1c1cccc(Br)c1 (configuration not stated),-19.9,-4.6,4.0,1.9
COc1ccc(/C=N/NC(=O)C2COc3ccccc3O2)cc1OC (configuration not stated),/,/,/,0.6
COc1ccc(-c2csc(NC(=O)C3COc4ccccc4O3)n2)cc1OC (configuration not stated),/,/,/,10.2*
CCCOC1CCCN(C(=O)CCc2nnc(CCCCc3ccccc3)o2)C1 (configuration not stated),/,/,/,-0.2
CSc1ccc(/C=C/C(=O)c2ccc(NC(=O)C(C)C)cc2)cc1,-7.0,-3.8,-3.0,10.3*
CCOC(=O)c1nn(-c2ccc(OCC)cc2)c2nc(-c3cccc(OC)c3)c(C#N)c(=O)n12,2.8,-1.2,-7.0,9.7*
O=C(NCc1ccccc1)C1=C[C@H](c2ccc(Br)cc2)C[C@H](OCc2ccc(CO)cc2)O1,/,/,/,10.6*
O=C(NCCc1ccccc1)C1CCCN(S(=O)(=O)c2cccc3nsnc23)C1 (configuration not stated),-1.4,-10.3,-18.3,2.1
